Screening results as filed in PubChem BioAssay.
AHR activator: human AHR activation | P35869 | actives 2.5% (n = 320,000) | activation, % at 5 µM | AHR-responsive luciferase reporter cells, luminescence | AID 2796; in the data active = activation above about 47%;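 also: 0% = vehicle wells and 100% = reference agonist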
ABCB6 inh 2: inhibitors of human ABC transporter ABCB6; K562-ABCB6 porphyrin accumulation, flow cytometry, 1 h; stronger effect = lower value; fluorescence ratio to DMSO, % at 10 µM; actives 0.19% (n = 360,000); AID 602162;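 active = fluorescence ratio to DMSO below 75%, the collection mean minus 3 SD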;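 also: signal is porphyrin accumulated inside mitochondria; 100% equals median channel fluorescence of DMSO control wells; lower ratio means ABCB6 inhibition with less porphyrin fluorescence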
Target sequence (Q9NP58 whole entry, looked up): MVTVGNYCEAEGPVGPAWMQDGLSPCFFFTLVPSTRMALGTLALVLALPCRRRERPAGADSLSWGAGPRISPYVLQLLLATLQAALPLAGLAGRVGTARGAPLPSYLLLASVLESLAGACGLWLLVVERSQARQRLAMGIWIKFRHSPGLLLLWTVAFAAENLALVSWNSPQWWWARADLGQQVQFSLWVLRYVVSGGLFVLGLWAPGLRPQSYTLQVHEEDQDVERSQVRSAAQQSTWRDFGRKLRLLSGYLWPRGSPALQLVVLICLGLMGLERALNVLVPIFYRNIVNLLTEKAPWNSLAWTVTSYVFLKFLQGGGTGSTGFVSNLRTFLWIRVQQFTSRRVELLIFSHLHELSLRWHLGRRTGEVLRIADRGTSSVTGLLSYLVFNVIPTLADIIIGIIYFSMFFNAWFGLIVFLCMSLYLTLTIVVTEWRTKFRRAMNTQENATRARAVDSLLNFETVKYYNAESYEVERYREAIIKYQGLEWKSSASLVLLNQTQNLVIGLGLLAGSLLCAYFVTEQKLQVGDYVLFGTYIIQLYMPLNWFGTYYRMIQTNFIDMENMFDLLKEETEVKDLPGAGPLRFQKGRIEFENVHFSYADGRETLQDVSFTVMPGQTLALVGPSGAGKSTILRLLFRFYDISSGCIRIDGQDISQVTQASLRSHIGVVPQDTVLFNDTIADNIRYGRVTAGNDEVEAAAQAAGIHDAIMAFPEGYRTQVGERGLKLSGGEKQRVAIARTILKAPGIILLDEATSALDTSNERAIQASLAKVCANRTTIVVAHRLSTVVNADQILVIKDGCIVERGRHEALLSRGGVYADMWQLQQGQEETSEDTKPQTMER
GAA850 FXN act: increases GAA850 frataxin promoter reporter activity | actives 0.56% (n = 360,000) | AID 540364 | HEK293 lucGAA850 FXN promoter luciferase reporter, 24 h; percent of 10 µM SAHA response | activation, % at 6 µM;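 active = activation above the average of all compounds screened plus 3 SD, cutoff fixed separately per campaign, cut at about 7.5% in these data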;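 also: 0% = DMSO wells and 100% = 10 µM SAHA wells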
HIF act: HIF pathway transcriptional activation; U2OS HRE-luciferase reporter, luminescence; normalized: DMSO 0%, desferrioxamine 100%; activation, % at 7.5 µM (by protocol); actives 0.32% (n = 300,000); AID 1910;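 active = mean activation of at least 10% of the iron chelator positive control signal, with at least half of replicates also reaching 10%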
SR-BI DiI-HDL act: activators of SR-BI mediated HDL lipid uptake; AID 504775; actives 0.096% (n = 320,000); CHO ldlA[mSR-BI] cells, DiI-HDL uptake fluorescence, 3 h; 100 = double the neutral-control signal; activation, % at 12.5 µM;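 active = mean replicate activation of at least 60% and every replicate at or above 60%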;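 also: 0% = median plate neutral-control signal and 100% = twice that signal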
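Test system: SR-BI-overexpressing, LDLR-lacking CHO cells; Medium: Ham's F12 with 0.5% BSA, HEPES 25 mM, pH 7.4; Schedule: 3 h, 37 °C; Technique: bottom-read fluorescence, 550/595 nm.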
SR-BI HDL uptake: blocks mouse SR-BI lipid uptake from DiI-HDL. Q61009. ldlA[mSR-BI] CHO cells, DiI-HDL uptake fluorescence, 3 h. inhibition, % at 12.5 µM. actives 0.96% (n = 320,000). AID 488896;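 active = mean replicate inhibition of at least 70% and a set share of replicates each scoring 70 or more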;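 also: 0% = median of neutral control wells and 100% = median of positive control wells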
Numbers without * were called inactive; / = no result shown. The list is not random: actives were taken first. Their share in the collection is about 3.9%.

SMILES | AHR activator | ABCB6 inh 2 | GAA850 FXN act | HIF act | SR-BI DiI-HDL act | SR-BI HDL uptake
CCn1c(=O)cc(OCC(=O)N2CCN(Cc3ccc4c(c3)OCO4)CC2)c2ccccc21 | 54.9* | 92.0 | 5.0 | 2.0 | -34.2 | 34.2
O=P(Nc1ccccc1)(Oc1ccccc1)Oc1ccccc1 | -0.3 | 100.0 | -2.3 | -0.2 | -3.4 | 3.4
CCOP(=O)(C#CC(C)(C)C)C1(O)CCCCC1 (stereo not given) | -4.1 | 95.0 | -1.8 | 97.9* | -6.5 | 6.5
Clc1ccc(-c2nc3ccc(Cl)cn3c2CN2CCOCC2)cc1 | 62.1* | 103.0 | 1.6 | 0.5 | -26.6 | 26.6
CCOP(=O)(OCC)C(C)(C)NC(=O)C(Cl)(Cl)Cl | -1.9 | 101.0 | -0.3 | -0.5 | / | /
COc1ccc2c(c1)C1(C(=O)O)CC=CCC1(C(=O)O)C2 (stereo not given) | / | 88.0 | 0.4 | / | 14.6 | -14.6
COc1ccc2c(c1)CC1(CN2C)C(=O)NC(=O)N(c2ccc(C)cc2)C1=O (stereo not given) | 52.1* | 98.0 | -0.1 | 0.4 | 21.9 | -21.9
CCCCn1c(=O)c(C(=O)NCc2ccccc2)c(O)c2ccccc21 | 10.4 | 98.0 | 0.8 | -1.0 | -27.4 | 27.4
O=C1N(c2cccc(Cl)c2)C(c2cccnc2)N2CCCN12 (stereo not given) | 4.3 | 95.0 | -0.3 | -0.7 | 27.9 | -27.9
COc1ccccc1OCC#CCN1CCCC1 | 2.3 | 99.0 | -0.2 | -0.1 | 3.8 | -3.8
Clc1ccc(-c2nc3ccc(Cl)cn3c2CN2CCCCC2)cc1 | / | 87.0 | -0.7 | -0.3 | -48.5 | 48.5
CCN1CCN(c2ccc([N+](=O)[O-])cc2C=C2C(=O)NC(=O)NC2=O)CC1 | 1.4 | 98.0 | -0.6 | 24.2* | 1.0 | -1.0
Cc1cc(OCC(=O)NCc2ccncc2)c2c3c(c(=O)oc2c1)CCCC3 | 63.6* | 101.0 | -1.7 | -0.3 | -2.5 | 2.5
O=C(c1cc(-c2cccnc2)nc2ccccc12)N1CCC2(CC1)OCCO2 | -2.7 | 102.0 | 0.1 | -0.3 | 5.6 | -5.6
Cc1c(C=C2C(=O)NC(=O)NC2=O)c(=O)n(-c2ccccc2)n1C | 0.6 | 97.0 | 1.4 | -0.4 | 20.3 | -20.3
NC1(C(=O)O)CCCc2ccc(N(CCCl)CCCl)cc21 (stereo not given) | / | 101.0 | -0.8 | / | 9.0 | -9.0
COC(=O)C1=C(C)NC(=S)NC1c1ccc(N(CCCl)CCCl)cc1Cl (stereo not given) | / | 93.0 | -0.7 | / | -85.5 | 85.5*
Nc1c2c(nc3sc4c(c13)CCCC4)CCCCC2 | 57.9* | 82.0 | 5.9 | 2.4 | -48.7 | 48.6
CC(=O)N1CCN(c2ccc([N+](=O)[O-])cc2C=C2C(=O)NC(=O)NC2=O)CC1 | -2.6 | 100.0 | 0.9 | -0.1 | -4.3 | 4.3
COc1ccc2c(c1)CC1(CN2C)C(=O)NC(=O)N(c2ccc(F)cc2)C1=O (stereo not given) | 72.3* | 98.0 | -2.2 | -0.8 | 1.8 | -1.8
CCOC(=O)c1c(C)n(Cc2ccco2)c2c1cc(O)c1ccccc12 | 51.3* | 98.0 | 0.6 | 0.7 | -31.2 | 31.2
Cc1cccc(NP(=O)(Oc2ccccc2)Oc2ccccc2)c1C | -0.3 | 100.0 | -2.3 | 0.1 | -76.5 | 76.5*
CCN(CC)c1nc2c(C)cccn2c(=O)c1C=C1C(=O)NC(=O)NC1=O | 2.9 | 38.0* | 1.4 | 0.0 | -0.3 | 0.3
Cc1cc(OC(C)C(=O)NCc2ccncc2)c2c3c(c(=O)oc2c1)CCCC3 (stereo not given) | 13.1 | 98.0 | 2.5 | 0.5 | 3.2 | -3.2
O=C1NC(=O)N(c2ccc3c(c2)OCO3)C(=O)/C1=C/c1cccs1 | 3.2 | 98.0 | 3.6 | 0.3 | -11.2 | 11.2
CN1C(=O)C(=Cc2ccc(Sc3ccccc3)o2)C(=O)N(C)C1=S | 14.7 | 11.0* | 1.3 | -0.2 | / | /
CCS(=O)(=O)Nc1cccc(C(=C2CCCCC2)c2cnc[nH]2)c1 | 57.9* | 101.0 | -2.0 | / | -0.8 | 0.8
Cc1cccc(N2C(=O)NC(=O)C3(Cc4cc(C)ccc4N(C)C3)C2=O)c1 (stereo not given) | 38.0 | 91.0 | 1.9 | 0.2 | 21.3 | -21.4
